Test results: paper PMC10416317 (Journal of medicinal chemistry, 2023)
Values belong to the compound of their own block, whether it stands above or below them.

How the values were obtained:
[1] = target: AKR1B1 (Mus musculus, UniProt P45376); assay: Methylglyoxylate-metabolizing; type: in vivo; conditions: i.p. 120 mg/kg, 18h
[2] = target: T1, SCoR2 (Mus musculus, UniProt Q9JII6); type: in vivo; conditions: i.p. 120 mg/kg, 18h
T1 sequence (Q9JII6 1-325): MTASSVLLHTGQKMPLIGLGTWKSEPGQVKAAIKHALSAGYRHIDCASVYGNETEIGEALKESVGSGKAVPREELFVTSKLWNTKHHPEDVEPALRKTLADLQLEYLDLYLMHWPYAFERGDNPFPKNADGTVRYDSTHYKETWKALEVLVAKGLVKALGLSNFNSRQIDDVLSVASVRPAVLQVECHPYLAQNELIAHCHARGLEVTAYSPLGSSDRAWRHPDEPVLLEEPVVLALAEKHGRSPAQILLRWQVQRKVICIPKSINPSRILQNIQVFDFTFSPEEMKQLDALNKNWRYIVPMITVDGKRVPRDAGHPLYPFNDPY
How it was run: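 Mice received test compound 120 mg/kg i.p. (vehicle DMSO); liver, lung, heart, brain and spleen were harvested 18 h later. Tissues were homogenized in 50 mM phosphate pH 7.0, 150 mM NaCl, 100 μM EDTA/DTPA, clarified at 20,000xg, 4°C, and protein measured by BCA. Lysate started reactions with 200 μM SNO-CoA and 100 μM NADPH in phosphate/EDTA/DTPA buffer; 2 min; triplicate; n≥3.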

[3] = system: acute kidney injury; assay: Ischemia/reperfusion-induced AKI model in mice; type: in vivo; conditions: mouse I/R AKI
[4] = target: AKR1B1 (Homo sapiens, UniProt P15121); assay: Inhibition of methylglyoxylate-metabolizing activity of purified AKR1B1; type: biochemical; conditions: ratio of IC50 values
[5] = target: T1, SCoR2; assay: SNO-CoA-metabolizing activity in kidneys of treated mice; type: in vivo
How it was run: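 Mice got test compound i.p. with DMSO vehicle or were fed compound-containing diet; SCoR2-knockout mice served as comparators. Kidneys were taken 18 h after a single 20–120 mg/kg dose, or 24 h after I/R surgery done 18 h post-dose. Tissue was homogenized in 50 mM phosphate pH 7.0, 150 mM NaCl, 100 μM EDTA/DTPA, then clarified (20,000xg, 4°C) and BCA-normalized. Lysate started reactions with 200 μM SNO-CoA and 100 μM NADPH; 2 min, triplicate.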

[6] = target: T2, SCoR2 (Homo sapiens, UniProt P14550); assay: Differential scanning fluorimetry; type: binding; conditions: 5 μM SCoR2, 250 μM compound; SCoR2 alone 48.3 (buffer), 48.0 (1% DMSO)
T2 sequence (P14550 1-325): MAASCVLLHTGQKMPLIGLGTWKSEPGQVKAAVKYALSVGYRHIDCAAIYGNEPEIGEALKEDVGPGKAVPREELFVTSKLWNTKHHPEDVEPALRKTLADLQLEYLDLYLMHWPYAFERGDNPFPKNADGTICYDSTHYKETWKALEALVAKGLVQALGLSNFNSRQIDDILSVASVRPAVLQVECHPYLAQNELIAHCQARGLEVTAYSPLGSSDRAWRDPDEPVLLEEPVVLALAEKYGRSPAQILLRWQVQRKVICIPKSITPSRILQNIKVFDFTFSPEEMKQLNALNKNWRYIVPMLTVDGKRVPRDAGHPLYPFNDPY

[7] = target: T3, SCoR2 (AKR1A1) (Homo sapiens, UniProt P14550); assay: Inhibition of DL-glyceraldehyde-metabolizing activity of purified SCoR2; type: biochemical; conditions: DL-glyceraldehyde as substrate, in vitro
T3 sequence (P14550 1-325): T2 sequence (P14550 1-325)
How it was run: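 Initial screen with recombinant human SCoR2 (C-terminal His tag, expressed in E. coli, Ni-NTA purified). The 1 ml cuvette held 20 nM SCoR2, 3 mM DL-glyceraldehyde and varying inhibitor in 50 mM phosphate pH 7.0. NADPH (100 μM) started the reaction, which ran 2 min. NADPH consumption slope was read spectrophotometrically and IC50 was obtained by curve fitting.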

[8] = 20 mg/kg i.p. 18 h before surgery, 24 h post-surgery
[9] = diet with 125 mg/kg diet for 3 weeks or 12 weeks

SMILES: O=C1NC(=O)C2(N1)c1ccccc1-c1ccc(C3CC3)cc12 (centres unmarked) [5-1]
- Activity of kidney AKR1B1 [1]: did not inhibit
- Activity of SCoR2 in brain [2]: not in brain
- Activity of SCoR2 in heart [2]: inhibited
- Activity of SCoR2 in liver [2]: inhibited
- Activity of SCoR2 in lung [2]: inhibited
- Activity of SCoR2 in spleen [2]: inhibited
- Protection against AKI ([3]; 120 mg/kg i.p. 18 h before surgery): protected against AKI

SMILES: O=C1NC(=O)C2(N1)c1cc(F)ccc1-c1ccc(F)cc12 [Imirestat, imirestat]
- Times more potent at AKR1B1 (vs SCoR2) [4]: 1.2
- Protection against AKI ([3]; 20 mg/kg i.p. 18 h before surgery): does not protect against AKI
- Blood urea nitrogen (BUN) vs DMSO-treated mice [3, 8]: the same
- Serum creatinine vs DMSO-treated mice [3, 8]: the same
- Protection against AKI [3, 9]: did not show protection against AKI
- SNO-CoA-metabolic activity in kidneys following AKI ([5]; 20 mg/kg i.p. 18 h before AKI surgery, 24 h post-surgery): strongly inhibited
- SCoR2 activity in the kidney on drug diet [5, 9]: potently inhibited

SMILES: NC(=O)C1=CN([C@@H]2O[C@H](COP(=O)(O)OP(=O)(O)OC[C@H]3O[C@@H](n4cnc5c(N)ncnc54)[C@H](OP(=O)(O)O)[C@@H]3O)[C@@H](O)[C@H]2O)C=CC1 [NADPH]
- Melting temperature (Tm) of SCoR2, compound alone [6]: 51.4 °C

Further lines, results first:

- Inhibition of SCoR2 / potency at SCoR2 (in words) [7]: less potent
SMILES: O=C1NC(=O)C2(N1)c1ccccc1-c1ccccc12 [compound 2]

- Inhibition of SCoR2 / potency at SCoR2 (in words) [7]: inhibit
SMILES: CC(/C=C1\SC(=S)N(CC(=O)O)C1=O)=C\c1ccccc1 [epalrestat, reference compound]
